# High-throughput results: PubChem BioAssay, several laboratories
# Most compounds without a hit are left out; they make up all but 4.5% or so of the library.
# MrgX1 antag – blocks BAM8-22 activation of human MrgX1 receptor. B-score at 10 µM. Q96LB2. MRGX1-HEK293 calcium flux, Fluo-4, BAM8-22 antagonism; stronger effect = lower value. 310,000 tested, 1.3% active;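 active = calcium-response B-score plate-corrected more than 3 library SD below zero, starting fluorescence within 5 deviations, no agonist response on first addition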;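 note: peak minus trough fluorescence over baseline after final BAM8-22 challenge near maximal dose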
# Target sequence (Q96LB2 whole entry, looked up): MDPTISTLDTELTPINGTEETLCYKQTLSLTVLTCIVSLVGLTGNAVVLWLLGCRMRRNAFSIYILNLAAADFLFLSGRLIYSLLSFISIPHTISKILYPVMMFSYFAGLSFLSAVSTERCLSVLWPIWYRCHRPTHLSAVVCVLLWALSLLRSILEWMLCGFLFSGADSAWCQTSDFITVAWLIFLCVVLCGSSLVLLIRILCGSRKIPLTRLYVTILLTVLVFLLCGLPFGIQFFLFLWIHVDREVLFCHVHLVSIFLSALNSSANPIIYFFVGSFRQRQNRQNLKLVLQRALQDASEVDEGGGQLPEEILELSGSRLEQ
# MrgX1 allo act – allosterically activates human MrgX1 receptor signaling | Q96LB2 | MrgX1-HEK293, Fluo-4 calcium flux, FDSS; stronger effect = higher value | B-score at 10 µM | 310,000 tested, 0.63% active;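 active = plate-corrected calcium response at least 3 library SD above typical, normal starting fluorescence, not activating the receptor alone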;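 note: compound read alongside a low EC10 to EC30 dose of BAM8-22 agonist; peak minus trough fluorescence over baseline measured at the second addition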
# RGS4 block – human RGS4 inhibition; P49798; AID 463165; 310,000 tested, 0.45% active; HEK293 M3R/RGS4 inducible, Fluo-4 calcium flux; stronger effect = higher value; triggered by carbachol at its EC20; B-score at 10 µM;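 active = B-score, a plate-corrected calcium signal, over three deviations above library mean, with baseline fluorescence within five deviations of library mean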;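 note: RGS4 expression induced by doxycycline in cells with stable M3 receptor; B-score is computed from the integrated fluorescence ratio over baseline after carbachol; higher B-score means a larger calcium signal and so more RGS4 inhibition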
# RGS4 pot – potentiators or activators of RGS4. AID 463111. HEK293 M3R/inducible RGS4, carbachol calcium flux Fluo4; stronger effect = lower value. 310,000 tested, 0.92% active. B-score at 10 µM;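 active = B-score of the integrated calcium signal more than 4 SD below the library mean, with starting fluorescence not abnormally high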;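 note: negative B-score means reduced calcium response which marks RGS4 activation or potentiation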
#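 Material: M3R-expressing HEK293 line, RGS4 induced by doxycycline | Schedule: Overnight RGS4 induction, 30 min dye load 37 °C, 20 min compound RT | Measured by: Fluo4 fluorescence kinetic imaging of calcium | Read-out: Integrated calcium ratio converted to B score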
# PHOSPHO1 block – blocks human PHOSPHO1 phosphatase activity. Q8TCT1. recombinant PHOSPHO1, absorbance phosphatase assay. inhibition, % at 13.3 µM. 290,000 tested, 1.1% active. AID 1565; in the data active = inhibition above about 60%
# Target sequence (Q8TCT1 whole entry, looked up): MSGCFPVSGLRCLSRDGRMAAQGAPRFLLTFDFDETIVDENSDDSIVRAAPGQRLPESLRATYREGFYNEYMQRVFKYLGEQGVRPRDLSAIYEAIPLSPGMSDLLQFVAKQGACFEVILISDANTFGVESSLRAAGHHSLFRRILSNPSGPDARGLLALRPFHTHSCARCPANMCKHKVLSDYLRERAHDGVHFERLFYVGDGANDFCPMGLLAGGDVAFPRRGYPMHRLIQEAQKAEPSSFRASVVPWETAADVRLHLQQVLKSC
# MrgX1 ag – agonists of human MrgX1 receptor | 310,000 tested, 0.44% active | Q96LB2 | B-score at 10 µM | MrgX1-HEK293 cells, Fluo-4 calcium fluorescence, agonist mode; stronger effect = higher value;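 active = calcium response B-score plate-corrected fluorescence ratio at least 3 library SD, with starting fluorescence B-score inside 5 SD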
#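 times = overnight plating, then 30 min 37 °C plus 30 min room-temperature dye loading | assay system = stable human MrgX1 HEK293 cell line | input = fifteen thousand cells per well | signal = kinetic calcium dye fluorescence, Fluo-4 NW | dosing = compound delivered in addition one of three | read-out = B-scored fluorescence response ratio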
# Starred values were filed as active, the others as inactive; i = inactive; nt = no result shown.
SMILES,MrgX1 antag,MrgX1 allo act,RGS4 block,RGS4 pot,PHOSPHO1 block,MrgX1 ag
O=[N+]([O-])c1ccc(N=Cc2ccc(Br)c([N+](=O)[O-])c2)cc1,i,i,i,i,-17,34*
COc1ccc(OCc2nnc(SCC(=O)NC3CC3)n2C)cc1,i,i,i,i,63*,i
COCCN(C(=O)COC(=O)c1cc(C)n(-c2ccccc2)c1C)c1c(N)n(Cc2ccccc2)c(=O)[nH]c1=O,i,i,i,i,nt,i
COc1cc(/C=C2/SC(=S)N(c3c(C)n(C)n(-c4ccccc4)c3=O)C2=O)ccc1O,i,i,i,i,23,36*
CCc1ccc(C2C(C#N)=C(N)SC(N)=C2C#N)s1,-6.1*,i,i,i,5,i
CCn1ccc2cc(OC)ccc2c1=S,i,i,i,i,87*,i
CC1CCCC(C)N1C(=O)COc1ccc(F)cc1 (stereo not drawn),i,i,i,i,28,i
CC(C)c1nnc(SCC(=O)NCCC2=CCCCC2)n1N,i,i,i,i,92*,i
O=C(O)/C=C/c1ccc(OCc2cccc(F)c2)cc1,-5.4*,i,i,i,11,i
COc1ccc(CCNC(=O)/C(C#N)=C2\N=C(NC(=O)c3ccco3)c3ccccc32)cc1,-4.7*,i,i,i,-1,i
COc1cc(/C=N/NC(=O)NC23CC4CC(CC(C4)C2)C3)ccc1OCC(N)=O,i,i,i,-8.1*,24,i
CC1=NN(C(N)=S)C(=O)C1N=Nc1cccc(Cl)c1C (stereo not drawn),i,8.6*,i,i,nt,i
COC(=O)CN1C(=S)N(c2ccc(OC)cc2)C(=O)/C1=C/c1ccc(N2CCOCC2)cc1,-6.1*,i,i,i,47,i
C[n+]1c2n(c3ccccc31)N=C(c1ccc(-c3ccccc3)cc1)CS2,-6.5*,i,i,i,45,i
CC(OC(=O)c1cccc([N+](=O)[O-])c1)C(=O)NCc1ccc2c(c1)OCO2 (stereo not drawn),-5.9*,i,i,i,38,i
Cn1cnnc1SC1c2cccc3cccc(c23)C1NS(=O)(=O)c1ccc(Cl)cc1 (stereo not drawn),i,i,i,i,0,i
CCC(=O)N(CCc1ccccc1)Cc1cc2ccc(OC)cc2[nH]c1=O,i,i,i,i,11,i
CC(C)CN1CCN(Cc2nc3ccccc3s2)CC1CCO (stereo not drawn),i,i,i,i,39,i
CC(C)c1ccc(NC(=O)CCN2C(=O)[C@@H]3Cc4ccccc4CN3C2=O)cc1,i,i,i,i,-9,i
Fc1ccc2c(c1)Sc1ccc(Cl)cc1CC2N1CCN(CCC2OCCO2)CC1 (stereo not drawn),i,i,i,-7.3*,nt,i
COC(=O)c1ccc(/C=C/c2c(-c3ccsc3)sc3ccccc23)cc1,i,i,i,i,10,i
O=C(CSc1ncn(-c2ccccc2)n1)Nc1ccc2c(c1)OCCO2,i,i,i,i,62*,i
CN1CCc2c(sc3c2C(=O)NC(c2cn(Cc4ccccc4)c4ccccc24)N3)C1 (stereo not drawn),i,i,i,i,-31,29*
CC(=O)N(c1nc(CCl)cs1)c1cccc(C)c1C,i,i,i,i,15,i
Cc1cccc(N2CCN(C(=O)c3cc(S(=O)(=O)N4CCOCC4)cn3C)CC2C)c1 (stereo not drawn),i,i,i,i,7,i
SMILES,MrgX1 antag,MrgX1 allo act,RGS4 block,RGS4 pot,PHOSPHO1 block,MrgX1 ag
O=C(Cc1ccc([N+](=O)[O-])cc1)N1CCCCCC1,i,i,i,i,5,i
Cn1cnnc1SCCC(=O)Nc1ccccc1,i,i,i,i,19,i
c1ccc(COC2CCCN(Cc3nc(-c4cnccn4)no3)C2)cc1 (stereo not drawn),i,i,i,i,40,i
CCN(Cc1ccccc1)S(=O)(=O)c1ccc(C(=O)N(CCCN(C)C)c2nc3cc4c(cc3s2)OCO4)cc1,i,i,i,-7.5*,51,i
CCOC(=O)c1c(NC(=O)C2CCCO2)sc(C(=O)OC(C)(C)C)c1C (stereo not drawn),i,i,i,i,83*,i
CC(C)Sc1nc2c(c(=O)[nH]c(=O)n2C)n1Cc1ccc(Cl)cc1,i,i,i,i,84*,i
O=C(OCc1ccc([N+](=O)[O-])cc1)c1cc(=O)c2ccccc2o1,i,i,i,i,28,i
c1ccc(Cc2nnc3sc(-c4ccccn4)nn23)cc1,i,i,i,i,66*,i
Cc1ccc(NC(=O)C2CCCN2S(=O)(=O)c2ccc3c(c2)n(C)c(=O)c(=O)n3C)cc1C (stereo not drawn),i,i,i,-7*,-11,i
CCOc1ccc(C(=O)NCC(=O)OCC(=O)Nc2ccc(C)c(S(=O)(=O)N(C)C)c2)cc1,i,i,i,i,17,i
COC(=O)Cc1c(C)nc2nc(NCc3ccc(Cl)cc3)[nH]n2c1=O,i,i,i,i,80*,i
CSc1ccccc1C(=O)NC1CCCc2ccccc21 (stereo not drawn),i,i,i,i,20,i
CCOc1cccc(C(=O)Nc2ccc3ccccc3c2)c1,i,i,i,i,14,i
CC(O)CNc1nc2ccccc2n1CC(=O)N1CCN(Cc2ccccc2)CC1 (stereo not drawn),i,i,i,i,25,i
CC(=O)c1ccc(S(=O)(=O)Oc2ccc(-c3ccc(C(=O)O)cc3)cc2)cc1,i,i,i,i,31,i
Cc1cc([N+](=O)[O-])nn1CCCC(=O)NCc1ccc(F)cc1,i,14*,i,i,44,i
C1CSC2(N1)C1CC3CC2CC(C1)C31NCCS1 (stereo not drawn),i,i,i,i,61*,i
COCCCN1CCN(C2Cc3ccccc3Sc3ccc(Cl)cc32)CC1 (stereo not drawn),i,i,i,i,-24,i
Cc1cccn2c(=O)c(/C=C(\C#N)S(=O)(=O)c3ccccc3)c(N3CCN(Cc4ccccc4)CC3)nc12,i,i,i,-7.2*,-188,i
Fc1cccc(-c2n[nH]c(=S)n2-c2ccccc2)c1,i,i,i,i,-208,i
